Active and inactive are the calls of the source.
How the values were obtained:
Type in all cases: cell-based
[1] = target: T1, Peroxisome proliferator-activated receptor alpha (Homo sapiens) (UniProt Q07869); test: Agonist activity at full length human FLAG-tagged GAL4-DBD fused PPARalpha LBD (168 to 468 residues) expressed in COS1 cells transfected with hRXRalpha and hCPT1A-driven reporter assessed as increase in CPT1A mRNA level at 50 uM measured after 18 hrs by dual luciferase reporter gene assay
T1 sequence (whole entry): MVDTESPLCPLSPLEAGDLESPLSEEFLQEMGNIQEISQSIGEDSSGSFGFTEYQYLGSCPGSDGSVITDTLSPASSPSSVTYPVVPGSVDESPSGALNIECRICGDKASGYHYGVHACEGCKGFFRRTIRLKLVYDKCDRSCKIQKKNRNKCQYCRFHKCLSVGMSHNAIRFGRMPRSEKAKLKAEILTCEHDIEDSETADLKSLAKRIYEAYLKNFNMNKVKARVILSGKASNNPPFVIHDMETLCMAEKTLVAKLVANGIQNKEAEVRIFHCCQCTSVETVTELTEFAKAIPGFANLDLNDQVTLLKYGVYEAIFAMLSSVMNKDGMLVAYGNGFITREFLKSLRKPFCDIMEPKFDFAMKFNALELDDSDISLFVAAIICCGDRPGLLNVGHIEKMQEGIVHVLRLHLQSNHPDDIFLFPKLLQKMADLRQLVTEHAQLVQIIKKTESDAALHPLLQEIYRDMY
Procedure, shortened: (§1)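 COS-1 cells were transfected with full-length human PPARα (or PPARγ) plus RXRα expression plasmids, with a wild-type or PPRE-mutated CPT1A-intronic (or PLIN1) luciferase reporter and pRL-CMV. Cells were treated with 50 μM in 0.1% DMSO (final) for 18 h. Dual-luciferase read-out normalized to DMSO control. Three biological replicates in quadruplicate, mean ± SEM.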

[2] = target: T2, Retinoic acid receptor RXR-alpha (Homo sapiens) (UniProt P19793); test: Agonist activity at full length human FLAG-tagged GAL4-DBD fused RXRalpha LBD (202 to 462 residues) expressed in COS1 cells at 25 to 50 uM measured after 18 hrs by dual luciferase reporter gene assay
T2 sequence (whole entry): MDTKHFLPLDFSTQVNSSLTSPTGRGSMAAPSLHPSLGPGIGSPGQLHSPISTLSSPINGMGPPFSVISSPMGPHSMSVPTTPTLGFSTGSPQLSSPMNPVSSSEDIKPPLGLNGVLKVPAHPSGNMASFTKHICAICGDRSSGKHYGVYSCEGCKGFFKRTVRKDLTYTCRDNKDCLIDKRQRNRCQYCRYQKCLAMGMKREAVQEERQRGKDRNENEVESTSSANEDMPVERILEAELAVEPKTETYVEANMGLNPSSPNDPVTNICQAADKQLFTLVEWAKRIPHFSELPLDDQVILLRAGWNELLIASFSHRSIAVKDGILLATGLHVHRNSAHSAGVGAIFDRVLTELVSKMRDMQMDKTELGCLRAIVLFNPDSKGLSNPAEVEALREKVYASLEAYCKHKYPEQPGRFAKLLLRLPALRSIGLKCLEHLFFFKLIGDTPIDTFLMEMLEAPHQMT
Procedure, shortened: (§2)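 COS-1 cells were transfected using Lipofectamine 2000 with GAL4-DBD–human NR-LBD plasmid, a 5×UAS-SV40 firefly luciferase reporter and pRL-CMV. After 6 h, cells were treated with 0, 25 or 50 μM in 0.1% DMSO (final) for 18 h. Firefly signal was normalized to Renilla, then to DMSO control and GAL4-only. Three biological replicates in quadruplicate, mean ± SEM, two-way ANOVA with Bonferroni.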

[3] = target: T3, Peroxisome proliferator-activated receptor alpha (Mus musculus) (UniProt P23204); test: Agonist activity at PPARalpha in C57BL/6N mouse primary hepatocytes assessed as SREBF1 mRNA expression at 50 uM measured after 18 hrs by qRT-PCR analysis
T3 sequence (whole entry): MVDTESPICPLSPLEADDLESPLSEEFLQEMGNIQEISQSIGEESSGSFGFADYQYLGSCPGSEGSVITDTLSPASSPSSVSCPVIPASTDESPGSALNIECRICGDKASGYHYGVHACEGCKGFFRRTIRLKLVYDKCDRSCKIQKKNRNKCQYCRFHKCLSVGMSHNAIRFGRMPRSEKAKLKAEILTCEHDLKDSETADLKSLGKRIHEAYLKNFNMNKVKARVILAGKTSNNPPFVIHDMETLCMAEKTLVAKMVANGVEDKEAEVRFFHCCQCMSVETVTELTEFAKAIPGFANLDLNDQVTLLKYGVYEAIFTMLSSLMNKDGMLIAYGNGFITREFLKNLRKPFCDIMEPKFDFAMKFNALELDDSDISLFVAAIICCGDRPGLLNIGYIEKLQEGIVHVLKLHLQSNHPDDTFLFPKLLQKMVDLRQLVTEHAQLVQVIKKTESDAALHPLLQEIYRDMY
Procedure, shortened: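 Treatment for 18 h at 50 μM (or 1 μM for the 1 μM agents), DMSO vehicle. Harvested for qPCR. mRNA normalized to TBP by the comparative threshold method, expressed relative to DMSO control. Two biological replicates run in duplicate, mean ± SEM. Primary hepatocytes came from male C57BL/6N mice aged 7–8 weeks, isolated by portal-vein perfusion and digestion, seeded on collagen I and used on day 2. HuH-7 cells were kept in DMEM with 10% FBS and ITS.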

[4] = target: T1, Peroxisome proliferator-activated receptor alpha (Homo sapiens); test: Agonist activity at full length human FLAG-tagged GAL4-DBD fused PPARalpha LBD (168 to 468 residues) expressed in COS1 cells transfected with hRXRalpha and pGL3-CPT1AInt PPRE mutant assessed as CPT1A mRNA level at 50 uM measured after 18 hrs by dual luciferase reporter gene assay; procedure, shortened: as §1
[5] = target: T4, Peroxisome proliferator-activated receptor gamma (Homo sapiens) (UniProt P37231); test: Agonist activity at full length human FLAG-taggedGAL4-DBD fused PPARgamma LBD (205 to 505 residues) expressed in COS1 cells at 25 to 50 uM measured after 18 hrs by dual luciferase reporter gene assay; procedure, shortened: as §2
T4 sequence (whole entry): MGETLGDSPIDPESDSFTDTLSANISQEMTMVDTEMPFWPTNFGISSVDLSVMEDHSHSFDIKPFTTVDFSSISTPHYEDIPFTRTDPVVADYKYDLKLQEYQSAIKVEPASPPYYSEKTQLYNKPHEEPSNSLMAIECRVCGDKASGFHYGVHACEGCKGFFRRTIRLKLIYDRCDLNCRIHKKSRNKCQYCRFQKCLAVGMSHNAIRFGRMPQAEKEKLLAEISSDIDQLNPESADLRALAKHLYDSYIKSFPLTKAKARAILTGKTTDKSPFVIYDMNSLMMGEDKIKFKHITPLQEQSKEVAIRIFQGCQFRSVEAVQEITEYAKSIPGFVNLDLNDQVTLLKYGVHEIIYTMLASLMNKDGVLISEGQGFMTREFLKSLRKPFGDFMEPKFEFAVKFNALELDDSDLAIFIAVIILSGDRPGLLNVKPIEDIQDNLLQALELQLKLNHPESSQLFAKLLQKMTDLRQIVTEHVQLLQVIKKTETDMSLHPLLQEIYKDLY

CCCCCCCc1cc(CCCCCC(=O)O)no1
Activity [1]: Active | Activity [2]: inactive | Activity [3]: Active | Activity [4]: inactive | Activity [5]: inactive

From ChEMBL document CHEMBL4393735, “Molecular modelling, synthesis, and biological evaluations of a 3,5-disubstituted isoxazole fatty acid analogue as a PPARα-selective agonist” (Bioorg Med Chem, 2019)
